According to ChEMBL document CHEMBL1126084, “2-Acetylpyridine thiocarbonohydrazones. Potent inactivators of herpes simplex virus ribonucleotide reductase” (J Med Chem, 1992):

How the values were obtained:
[1] = target: T1, Ribonucleoside-diphosphate reductase RR1 (Homo sapiens) (UniProt P23921+Q7LG56+P31350); experiment: Inhibitory index against human ribonucleotide reductase calculated as, [1+k inact/f+0.01] where f = 1-% inhibition/100).; format: protein-complex assay
How it was run: (§1)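 Index per eq 1 combines kinact and percent inhibition of initial velocity from reductase reactions ±5 μM inhibitor (unless otherwise indicated). 0.99 is subtracted from the calculated ratio, so a non-inhibiting, non-inactivating compound scores zero. HSV-1 and human enzymes were assayed under their respective conditions.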

[2] = target: T1, Ribonucleoside-diphosphate reductase RR1 (Homo sapiens); experiment: Inhibition of human ribonucleotide reductase by the compound (5 uM); format: protein-complex assay
How it was run: (§2)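 The ATP contributed about 3 μM iron, keeping inhibitors iron-complexed. Reactions ran ±5 μM inhibitor unless otherwise indicated. kinact (per hour, net over the control) and v0 came from iterative nonlinear least-squares fits of decelerating time courses.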

[3] = test system: Human alphaherpesvirus 1; experiment: Inhibitory index against HSV-1 ribonucleotide reductase calculated as, [1+k inact/f+0.01] where f = 1-% inhibition/100).; format: functional; how it was run: as §1
[4] = target: T1, Ribonucleoside-diphosphate reductase RR1 (Homo sapiens); experiment: Apparent enzyme activity measured as the ratio of HSV-1 and human enzyme inhibition induces; format: functional; conditions: Human alphaherpesvirus 1
How it was run: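 Apparent selectivity is the ratio of HSV-1 to human inhibition indices, each from eq 1 at 5 μM inhibitor or at the indicated concentration for each enzyme.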

[5] = target: T1, Ribonucleoside-diphosphate reductase RR1 (Homo sapiens); experiment: Inactivation of human ribonucleotide reductase by the compound (5 uM) at rate constant K inact.; format: protein-complex assay; how it was run: as §2
[6] = test system: Human alphaherpesvirus 1; experiment: Inactivation of HSV-1 ribonucleotide reductase by the compound (5 uM) at rate constant K inact.; format: functional
How it was run: (§3)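 Partially purified HSV-1 ribonucleotide reductase, assayed by reduction of purified [14C]CDP in 200 mM Hepes Na+ pH 7.7, 10 mM dithiothreitol, 2 μM CDP (500 Ci/mol, 3–4 × Km), with and without 5 μM inhibitor unless otherwise indicated. First-order kinact (per hour) and v0 of decelerating product time courses come from iterative nonlinear least squares. kinact is the net increase over the uninhibited control, and % inhibition refers to v0.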

[7] = test system: Human alphaherpesvirus 1; experiment: Inhibition of HSV-1 ribonucleotide reductase by the compound (5 uM); format: functional; how it was run: as §3
[8] = target: T1, Ribonucleoside-diphosphate reductase RR1 (Homo sapiens); experiment: Inhibitory index against human ribonucleotide reductase; format: protein-complex assay; how it was run: as §1
[9] = target: T1, Ribonucleoside-diphosphate reductase RR1 (Homo sapiens); experiment: Inhibition of human ribonucleotide reductase; format: protein-complex assay; parameters: concentration or dose not given beside the values; conditions: concentration not given here; how it was run: as §2
[10] = test system: Human alphaherpesvirus 1; experiment: Inactivation of HSV-1 ribonucleotide reductase at rate constant K inact; how it was run: as §3
[11] = target: T1, Ribonucleoside-diphosphate reductase RR1 (Homo sapiens); experiment: Inactivation of human ribonucleotide reductase at rate constant K inact; format: protein-complex assay; how it was run: as §2
[12] = pKa value of the compound; format: physicochemical
How it was run: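 Protonation and anion-generation pKa values were determined spectrophotometrically.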

[13] = test system: Human alphaherpesvirus 1; experiment: Inhibition of HSV-1 ribonucleotide reductase; parameters: concentration or dose not given beside the values; conditions: concentration not given here; how it was run: as §3
[14] = test system: Human alphaherpesvirus 1; experiment: Inhibitory index against HSV-1 ribonucleotide reductase; how it was run: as §1
[15] = Partition coefficient (logD5.2) (octanol/pH 5.2 acetate buffer); format: physicochemical

Row | Inhibitory index [1] | inhibition [2] [%] | Apparent selectivity (HSV-1/human inhibition index ratio) [4] | kinact [5] [h⁻¹] | Inhibitory index [8] | inhibition [9] [%] | kinact [10] [h⁻¹] | kinact [11] [h⁻¹] | pKa [12] | inhibition [13] [%] | Inhibitory index [14] | logD [15] | Compound | Inhibitory index [3] | kinact [6] [h⁻¹] | Inhibition [7] [%]
1 | – | – | 350 | – | 0.23 | 19 | 33 | 0 | 3.87 | 59 | 80 | – | C/C(=N\N=C(/S)N/N=C(\S)Nc1ccc(C(F)(F)F)cc1)c1ccccn1 | – | – | –
2 | – | – | 21 | – | 1.9 | 31 | 34 | 1 | 3.89 | 15 | 40 | – | C/C(=N\N=C(/S)N/N=C(\S)Nc1cccc(C(F)(F)F)c1)c1ccccn1 | – | – | –
3 | 8.5 | 59 | 2.5 | 3 | – | – | – | – | – | – | – | – | C/C(=N\N=C(/S)N/N=C(\S)Nc1ccccc1)c1ccccn1 | 21 | 20 | 7
4 | 0.73 | 43 | 15 | 0 | – | – | – | – | – | – | – | – | C/C(=N\N=C(/S)N/N=C(\S)Nc1cccnc1)c1ccccn1 | 11 | 9 | 18
5 | – | – | 10 | – | 3.3 | 7 | 25 | 3 | 3.8 | 27 | 34 | – | C/C(=N\N=C(/S)N/N=C(\S)Nc1cccc(I)c1)c1ccccn1 | – | – | –
6 | 4.6 | 83 | 3.8 | 0 | – | – | – | – | – | – | – | – | C/C(=N\N=C(/S)N/N=C(\S)Nc1ccncc1)c1ccccn1 | 17 | 16 | 8

Continued, compound first:

Row | Compound | Inhibitory index [1] | inhibition [2] [%] | Apparent selectivity (HSV-1/human inhibition index ratio) [4] | kinact [5] [h⁻¹] | Inhibitory index [8] | inhibition [9] [%] | kinact [10] [h⁻¹] | kinact [11] [h⁻¹] | pKa [12] | inhibition [13] [%] | Inhibitory index [14] | logD [15] | Inhibitory index [3] | kinact [6] [h⁻¹] | Inhibition [7] [%]
7 | C/C(=N\N=C(/S)N/N=C(\S)NC12CC3CC(CC(C3)C1)C2)c1ccccn1 | 1.1 | 53 | 24 | 0 | – | – | – | – | – | – | – | – | 27 | 14 | 47
8 | C/C(=N\N=C(/S)N/N=C(\S)Nc1ccccc1C)c1ccccn1 | 3 | 51 | 4.6 | 1 | – | – | – | – | – | – | – | – | 14 | 10 | 27
9 | CCOC(=O)NC(=S)N/N=C(\S)N/N=C(\C)c1ccccn1 | 3.9 | 40 | 1.8 | 2 | – | – | – | – | – | – | – | – | 7 | 6 | 14
10 | C/C(=N\N=C(/S)N/N=C(\S)Nc1cccc(Cl)c1Cl)c1ccccn1 | – | – | 160 | – | 0.42 | 30 | 49 | 0 | 3.86 | 29 | 68 | – | – | – | –
11 | C/C(=N\N=C(/S)NNC(=S)NC(=O)c1ccccc1)c1ccccn1 | 5.4 | 54 | 4.5 | 2 | – | – | – | – | – | – | – | – | 24 | 15 | 38
12 | C/C(=N\N=C(/S)N/N=C(\S)Nc1ccccc1Cl)c1ccccn1 | – | – | 21 | – | 1.3 | 57 | 27 | 0 | 3.94 | 0 | 27 | 2.67 | – | – | –
13 | C/C(=N\N=C(/S)N/N=C(\S)NCCCN1CCOCC1)c1ccccn1 | 0.29 | 23 | 24 | 0 | – | – | – | – | – | – | – | – | 7 | 6.1 | 12
14 | C/C(=N\N=C(/S)N/N=C(\S)NCCN1CCOCC1)c1ccccn1 | 1 | 31 | 15 | 0.4 | – | – | – | – | – | – | – | – | 15 | 11 | 24
15 | C/C(=N\N/C(S)=N/N=C(\S)N(C)C)c1ccccn1 | – | – | 3 | – | 4.4 | 8 | 8 | 4 | – | 39 | 14 | 1.25 | – | – | –
16 | COc1ccc(Cl)cc1/N=C(\S)N/N=C(\S)N/N=C(\C)c1ccccn1 | 1.2 | 9 | 66 | 1 | – | – | – | – | – | – | – | – | 78 | 41 | 48
